From ChEMBL document CHEMBL1138358, “Synthesis and in vivo antitumor evaluation of 2-methoxyestradiol 3-phosphate, 17-phosphate, and 3,17-diphosphate” (J Med Chem, 2007) come the findings set out here.

One data set concerns SN12C. As to the kind of experiment: Cytotoxicity against human SN12C cells. It counts as functional.
The subject of a further data set is HCT-116. The data set is described as follows: Cytotoxicity against human HCT116 cells. In kind it is functional.
Another data set deals with MDA-MB-435. The data set is described as follows: Cytotoxicity against human MDA-MB-435 cells. It counts as functional.
The test system of another data set is OVCAR-3. As to the kind of experiment: Cytotoxicity against human OVCAR-3 cells. It counts as functional.
In a further data set the test system is SF-539. The data set is described as follows: Cytotoxicity against human SF539 cells. In kind it is functional.
Another data set has as its system DU-145. The data set is described as follows: Cytotoxicity against human DU145 cells. It counts as functional.
The next data set has as its system UACC-62. As to the kind of experiment: Cytotoxicity against human UACC62 cells. It counts as functional.
For the next data set, the system named is HOP-62. The data set is described as follows: Cytotoxicity against human HOP62 cells. It counts as functional.
Data set [1] concerns Plasma. As to the kind of experiment: Drug level in Sprague-Dawley rat plasma at 1 mg/kg, iv assessed as 2-methoxyestrone level after 5 mins. It counts as ADME, organism-based. More on the design: dose 1 mg/kg, route intravenous. As to conditions: in vivo. In a few lines:
(§1)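 Jugular-cannulated Sprague–Dawley rats were fasted overnight and given a single tail-vein dose in 45% (w/v) hydroxypropyl-β-cyclodextrin in water (0.5 mg/mL, 2 mL/kg). K-EDTA blood was drawn via the cannula and the plasma was frozen below −20 °C. Plasma was acidified with formic acid and analysed by negative-ion ESI LC-MS/MS (MRM). Standard curves were spiked into rat plasma.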

Data set [2] can be described thus: Drug level in Sprague-Dawley rat plasma at 1 mg/kg, iv after 120 mins. It counts as ADME, organism-based. More on the design: dose 1 mg/kg, route intravenous. In a few lines:
as §1

For data set [3], the system named is Plasma. The data set is described as follows: Drug level in Sprague-Dawley rat plasma at 1 mg/kg, iv assessed as 2-methoxyestradiol level after 30 mins. In kind it is ADME, organism-based. More on the design: dose 1 mg/kg, route intravenous. As to conditions: in vivo, 0.5 h. A digest of the protocol:
as §1

Data set [4] is described as follows: Drug level in Sprague-Dawley rat plasma at 1 mg/kg, iv after 30 mins. It counts as ADME, organism-based. Further details: dose 1 mg/kg, route intravenous. A digest of the protocol:
as §1

The subject of data set [5] is Plasma. As to the kind of experiment: Drug level in Sprague-Dawley rat plasma at 1 mg/kg, iv assessed as 2-methoxyestradiol level after 15 mins. As to conditions: in vivo, 0.25 h. In kind it is ADME, organism-based. Further details: dose 1 mg/kg, route intravenous. A digest of the protocol: as §1
Data set [6] concerns Plasma. The data set is described as follows: Drug level in Sprague-Dawley rat plasma at 1 mg/kg, iv assessed as 2-methoxyestrone level after 30 mins. As to conditions: in vivo, 0.5 h. Further details: dose 1 mg/kg, route intravenous. It counts as ADME, organism-based. A digest of the protocol: as §1
The test system of data set [7] is Plasma. The data set is described as follows: Drug level in Sprague-Dawley rat plasma at 1 mg/kg, iv assessed as 2-methoxyestradiol level after 5 mins. More on the design: dose 1 mg/kg, route intravenous. In kind it is ADME, organism-based. Conditions: in vivo. A digest of the protocol:
as §1

Data set [8] is described as follows: Drug level in Sprague-Dawley rat plasma at 1 mg/kg, iv after 15 mins. More on the design: dose 1 mg/kg, route intravenous. It counts as ADME, organism-based. A digest of the protocol:
as §1

In data set [9] the test system is Plasma. As to the kind of experiment: Drug level in Sprague-Dawley rat plasma at 1 mg/kg, iv assessed as 2-methoxyestradiol level after 120 mins. It counts as ADME, organism-based. More on the design: dose 1 mg/kg, route intravenous. As to conditions: in vivo, 2 h. A digest of the protocol:
as §1

The subject of data set [10] is Plasma. As to the kind of experiment: Drug level in Sprague-Dawley rat plasma at 1 mg/kg, iv assessed as 2-methoxyestrone level after 60 mins. In kind it is ADME, organism-based. More on the design: dose 1 mg/kg, route intravenous. As to conditions: in vivo, 1 h. In a few lines: as §1
The subject of data set [11] is Plasma. The data set is described as follows: Drug level in Sprague-Dawley rat plasma at 1 mg/kg, iv assessed as 2-methoxyestrone level after 120 mins. Conditions: in vivo, 2 h. In kind it is ADME, organism-based. More on the design: dose 1 mg/kg, route intravenous. In a few lines: as §1
The nature of data set [12]: Drug level in Sprague-Dawley rat plasma at 1 mg/kg, iv after 5 mins. In kind it is ADME, organism-based. More on the design: dose 1 mg/kg, route intravenous. A digest of the protocol: as §1
Data set [13] is described as follows: Drug level in Sprague-Dawley rat plasma at 1 mg/kg, iv after 60 mins. It counts as ADME, organism-based. Further details: dose 1 mg/kg, route intravenous. A digest of the protocol:
as §1

Data set [14] has as its system Plasma. As to the kind of experiment: Drug level in Sprague-Dawley rat plasma at 1 mg/kg, iv assessed as 2-methoxyestrone level after 15 mins. It counts as ADME, organism-based. As to conditions: in vivo, 0.25 h. More on the design: dose 1 mg/kg, route intravenous. A digest of the protocol: as §1
For data set [15], the system named is Plasma. As to the kind of experiment: Drug level in Sprague-Dawley rat plasma at 1 mg/kg, iv assessed as 2-methoxyestradiol level after 60 mins. Further details: dose 1 mg/kg, route intravenous. In kind it is ADME, organism-based. Conditions: in vivo, 1 h. A digest of the protocol:
as §1

For data set [16], the system named is Lewis lung carcinoma cell line. As to the kind of experiment: Antitumor activity against LLC cells inoculated in C57BL/6J mouse assessed as lung weight at 200 mg/kg, ip qd for 12 days. It counts as functional. As to conditions: route intraperitoneal. A digest of the protocol:
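LLC cells in exponential growth were harvested by brief trypsinization (0.25% trypsin, 0.02% EDTA, 1 min, 37 °C), washed and resuspended at 5 × 10⁵ cells/mL in Ca²⁺/Mg²⁺-free PBS. Mice were housed under SPF conditions, with 10 per group. From day 3 after tumor cell injection, compound was given ip daily for 12 days. On day 15, mean lung weight was corrected for non-tumor-bearing lung weight. T/C = (A − C)/(B − C) versus vehicle (0.1 mL).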

Data set [17] deals with Lewis lung carcinoma cell line. The data set is described as follows: Antitumor activity against LLC cells inoculated in C57BL/6J mouse assessed as lung weight at 100 mg/kg, ip qd for 12 days. It counts as functional. As to conditions: route intraperitoneal. A digest of the protocol:
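LLC cells in exponential growth were harvested by brief trypsinization (1 min, 37 °C), washed, and resuspended at 5 × 10⁵ cells/mL in Ca²⁺/Mg²⁺-free PBS before injection into SPF-housed mice. From day 3 after injection, groups of 10 mice were dosed ip daily for 12 days. On day 15, mean lung weight was corrected for non-tumor-bearing lung weight. T/C = (A − C)/(B − C).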

For `CCOP(=O)(OCC)Oc1cc2c(cc1OC)[C@H]1CC[C@]3(C)[C@@H](OP(=O)(OCC)OCC)CC[C@H]3[C@@H]1CC2`, the concentration for 50% growth inhibition (GI50) was determined as 16.6 µM in the data set on SN12C; 20.4 µM with HCT-116; 56.2 µM in the data set on MDA-MB-435; 55 µM in the data set with OVCAR-3; 19.5 µM in the data set with SF-539; 13.8 µM in the data set with DU-145. The figures for the GI50 with UACC-62 and in the data set on HOP-62 were 11.5 µM and 21.9 µM, respectively.

Consider `CCOP(=O)(OCC)O[C@H]1CC[C@H]2[C@@H]3CCc4cc(O)c(OC)cc4[C@H]3CC[C@]12C`, for which the GI50 was 17.4 µM in the data set on SN12C; 19 µM with HCT-116; 13.2 µM in the data set with MDA-MB-435; 15.1 µM in the data set with OVCAR-3; 19.5 µM with SF-539; 14.4 µM in the data set on UACC-62.

As for `COc1cc2c(cc1O)CC[C@@H]1[C@@H]2CC[C@]2(C)[C@@H](OP(=O)(O)O)CC[C@@H]12`, the Cp in the data set on Plasma [1] came out at 5 ng/mL; in the data set with Plasma [3] it was 9.2 ng/mL; in the data set on Plasma [5], 15 ng/mL; in the data set on Plasma [6], 5 ng/mL; with Plasma [7], 34.1 ng/mL; in the data set with Plasma [9], 5 ng/mL. Moreover, the Cp in the data set on Plasma [10], in the data set on Plasma [11], with Plasma [14] and in the data set on Plasma [15] was 5 ng/mL in each case. In addition, the concentration for 50% growth inhibition (GI50) in the data set on SN12C was above 100 µM; in the data set with HCT-116, 87.1 µM; in the data set with MDA-MB-435, 20 µM; with SF-539, 75.9 µM; in the data set on UACC-62 it was 38 µM. Further, in data set [2], the concentration at 2 h came out at 6.9 ng/mL. In data set [4], this compound returned a concentration at 0.5 h of 138 ng/mL. In [8], this compound had a concentration at 0.25 h of 351 ng/mL. For the same compound, the concentration at 5 min in [12] was 1320 ng/mL. This compound displayed a concentration at 1 h in data set [13] of 21.2 ng/mL.

For `COc1cc2c(cc1OP(=O)([O-])O)CC[C@@H]1[C@@H]2CC[C@]2(C)[C@@H](O)CC[C@@H]12.[Na+]`, the Cp in the data set with Plasma [1] was 16.3 ng/mL; in the data set with Plasma [3], 22.3 ng/mL; in the data set on Plasma [5], 57.3 ng/mL; in the data set on Plasma [6], 8.8 ng/mL; with Plasma [7], 153.4 ng/mL; in the data set with Plasma [9] it was 5 ng/mL. Besides, the Cp came out at 2.7 ng/mL in the data set with Plasma [10], 5 ng/mL in the data set on Plasma [11], 12.7 ng/mL in the data set on Plasma [14] and 5.3 ng/mL in the data set on Plasma [15]. Moreover, the GI50 in the data set with SN12C came out at 1.31 µM; in the data set with HCT-116, 1.45 µM; in the data set on MDA-MB-435 it was 0.11 µM; in the data set with OVCAR-3, 0.34 µM; in the data set with SF-539 it was 0.66 µM; in the data set with DU-145, 2.95 µM. Further, the figures for the GI50 in the data set with UACC-62 and with HOP-62 were 1.32 µM and 0.69 µM, respectively. In data set [2], this compound displayed a concentration at 2 h below 1 ng/mL. In [4], the concentration at 0.5 h was 7.1 ng/mL. In addition, the values for the Activity in data set [16] and in data set [17] were 0.23 g and 0.44 g, respectively. Besides, the concentration at 0.25 h in data set [8] came out at 31.3 ng/mL. The concentration at 5 min in data set [12] came out at 366 ng/mL. The compound also showed a concentration at 1 h in [13] of 1.2 ng/mL.

With `COc1cc2c(cc1O)CC[C@@H]1[C@@H]2CC[C@]2(C)C(=O)CC[C@@H]12`, the Cp with Plasma [9] was found to be 5 ng/mL.

Regarding `COc1cc2c(cc1OP(=O)(O)O)CC[C@@H]1[C@@H]2CC[C@]2(C)[C@@H](OP(=O)(O)O)CC[C@@H]12`, the concentration for 50% growth inhibition (GI50) in the data set on SN12C, in the data set with HCT-116, in the data set on MDA-MB-435, in the data set with OVCAR-3, with DU-145 and in the data set on UACC-62 was above 100 µM throughout. Besides, the GI50 with HOP-62 was above 100 µM.

As to `COc1cc2c(cc1O)CC[C@@H]1[C@@H]2CC[C@]2(C)[C@@H](O)CC[C@@H]12` [2-METHOXYESTRADIOL], the Cp in the data set on Plasma [1] is 6.3 ng/mL; with Plasma [3], 44.7 ng/mL; in the data set with Plasma [5] it was 168 ng/mL; in the data set on Plasma [6], 5.4 ng/mL; in the data set with Plasma [7], 764 ng/mL; in the data set on Plasma [9], 5 ng/mL. Also, the Cp is 5 ng/mL in the data set on Plasma [10], 5 ng/mL in the data set on Plasma [11], 5 ng/mL in the data set with Plasma [14] and 11.3 ng/mL in the data set with Plasma [15]. For the same compound, the GI50 in the data set with SN12C turned out to be 0.95 µM; in the data set on HCT-116 it was 0.47 µM; with MDA-MB-435, 0.08 µM; in the data set with OVCAR-3, 0.21 µM; with SF-539, 0.32 µM; with DU-145, 1.8 µM. In addition, the 50% growth inhibitory concentration (GI50) in the data set on UACC-62 was found to be 0.36 µM; in the data set with HOP-62, 0.7 µM. This compound came in with a concentration at 2 h in data set [2] of 5 ng/mL. The same compound yielded a concentration at 0.5 h in [4] of 44.7 ng/mL. The Activity in data set [16] came to 0.44 g. The concentration at 0.25 h in data set [8] came out at 168 ng/mL. In [12], this compound registered a concentration at 5 min of 764 ng/mL. In data set [13], this compound showed a concentration at 1 h of 11.3 ng/mL.
